Measurements reported in ChEMBL document CHEMBL1123041, “Synthesis of new bis(aminoethanethiol) (BAT) derivatives: possible ligands for 99mTc brain imaging agents” (J Med Chem, 1985).

Experiments:
Rattus norvegicus [1] = assay: Biodistribution in Sprague-Dawley rat kidneys(2) 15 minutes after intravenous administration, [99mTc]/[125I] IAP ratio); format: ADME, organism-based, Kidney; settings: in vivo, 0.25 h
Procedure, shortened: (§1)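 99mTc complex and [125I]iodoantipyrine were co-injected iv into rats. Rats were killed by cardiectomy at 2 or 15 min, and organs were excised, weighed and gamma-counted in two channels with spillover correction. The ratio is 99mTc percent dose divided by 125I percent dose in the same organ, averaged over three rats. Radiochemical purity of the complexes was >95% by reversed-phase HPLC.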

Rattus norvegicus [2] = assay: Biodistribution in Sprague-Dawley rat skin 15 minutes after intravenous administration, [99mTc]/[125I] IAP ratio); format: ADME, organism-based, Zone of skin; settings: in vivo, 0.25 h; procedure, shortened: as §1
Rattus norvegicus [3] = assay: Biodistribution in Sprague-Dawley rat liver 15 minutes after intravenous administration, [99mTc]/[125I] IAP ratio); format: ADME, organism-based; settings: in vivo, 0.25 h; procedure, shortened: as §1
Rattus norvegicus [4] = assay: Biodistribution in Sprague-Dawley rat small intestine 2 minutes after intravenous administration, [99mTc]/[125I] IAP ratio); format: ADME, organism-based; settings: in vivo; procedure, shortened: as §1
Rattus norvegicus [5] = assay: Biodistribution in Sprague-Dawley rat lungs(2) 2 minutes after intravenous administration, [99mTc]/[125I] IAP ratio); format: ADME, organism-based, Lung; settings: in vivo; procedure, shortened: as §1
Rattus norvegicus [6] = assay: Biodistribution in Sprague-Dawley rat thyroid 15 minutes after intravenous administration, [99mTc]/[125I] IAP ratio); format: ADME, organism-based, Thyroid gland; settings: in vivo, 0.25 h; procedure, shortened: as §1
Rattus norvegicus [7] = assay: Biodistribution in Sprague-Dawley rat spleen 2 minutes after intravenous administration, [99mTc]/[125I] IAP ratio); format: ADME, organism-based; settings: in vivo; procedure, shortened: as §1
Rattus norvegicus [8] = assay: Biodistribution in Sprague-Dawley rat brain 15 minutes after intravenous administration, [99mTc]/[125I] IAP ratio); format: ADME, organism-based; settings: in vivo, 0.25 h; procedure, shortened: as §1
Rattus norvegicus [9] = assay: Biodistribution in Sprague-Dawley rat blood 2 minutes after intravenous administration, [99mTc]/[125I] IAP ratio); format: ADME, organism-based; settings: in vivo; procedure, shortened: as §1
[10] = Partition coefficient was determined at pH 7.0.; format: ADME; settings: octanol/water
Procedure, shortened: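 99mTc-labelled BAT complex shaken with 3 g each of 1-octanol and 0.1 M phosphate buffer (pH 7.0), vortexed 3 min at room temperature, centrifuged 5 min. Two 0.5 g samples per layer counted in a well counter; PC = cpm/g octanol over cpm/g buffer. Octanol layer repartitioned until values were consistent; usually repeated three times.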

Rattus norvegicus [11] = assay: Biodistribution in Sprague-Dawley rat muscle 2 minutes after intravenous administration, [99mTc]/[125I] IAP ratio); format: ADME, organism-based, Muscle tissue; settings: in vivo; procedure, shortened: as §1
Rattus norvegicus [12] = assay: Biodistribution in Sprague-Dawley rat lungs(2) 15 minutes after intravenous administration, [99mTc]/[125I] IAP ratio); format: ADME, organism-based, Lung; settings: in vivo, 0.25 h; procedure, shortened: as §1
Rattus norvegicus [13] = assay: Biodistribution in Sprague-Dawley rat liver 2 minutes after intravenous administration, [99mTc]/[125I] IAP ratio); format: ADME, organism-based; settings: in vivo; procedure, shortened: as §1
Rattus norvegicus [14] = assay: Biodistribution in Sprague-Dawley rat heart 2 minutes after intravenous administration, [99mTc]/[125I] IAP ratio); format: ADME, organism-based; settings: in vivo; procedure, shortened: as §1
Homo sapiens = organism: Homo sapiens; assay: The human serum protein binding activity was determined; format: functional
Procedure, shortened: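 Equilibrium dialysis: 0.4 mL pooled human serum against 0.4 mL 0.15 M phosphate buffer pH 7.4 containing 99mTc complex (~0.025 μCi), rotated 18 h at 37 °C. Both sides weighed and counted; percent free = buffer/serum radioactivity concentration ratio × 100. Membrane counted afterwards to check membrane binding.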

Rattus norvegicus [15] = assay: Biodistribution in Sprague-Dawley rat spleen 15 minutes after intravenous administration, [99mTc]/[125I] IAP ratio); format: ADME, organism-based; settings: in vivo, 0.25 h; procedure, shortened: as §1
Rattus norvegicus [16] = assay: Biodistribution in Sprague-Dawley rat skin 2 minutes after intravenous administration, [99mTc]/[125I] IAP ratio); format: ADME, organism-based, Zone of skin; settings: in vivo; procedure, shortened: as §1
Rattus norvegicus [17] = assay: Biodistribution in Sprague-Dawley rat heart 15 minutes after intravenous administration, [99mTc]/[125I] IAP ratio); format: ADME, organism-based; settings: in vivo, 0.25 h; procedure, shortened: as §1
Rattus norvegicus [18] = assay: Biodistribution in Sprague-Dawley rat blood 15 minutes after intravenous administration, [99mTc]/[125I] IAP ratio); format: ADME, organism-based; settings: in vivo, 0.25 h; procedure, shortened: as §1
Rattus norvegicus [19] = assay: Biodistribution in Sprague-Dawley rat muscle 15 minutes after intravenous administration, [99mTc]/[125I] IAP ratio); format: ADME, organism-based, Muscle tissue; settings: in vivo, 0.25 h; procedure, shortened: as §1
Rattus norvegicus [20] = assay: Biodistribution in Sprague-Dawley rat thyroid 2 minutes after intravenous administration, [99mTc]/[125I] IAP ratio); format: ADME, organism-based, Thyroid gland; settings: in vivo; procedure, shortened: as §1
Rattus norvegicus [21] = assay: Biodistribution in Sprague-Dawley rat stomach 15 minutes after intravenous administration, [99mTc]/[125I] IAP ratio); format: ADME, organism-based; settings: in vivo, 0.25 h; procedure, shortened: as §1
Rattus norvegicus [22] = assay: Biodistribution in Sprague-Dawley rat small intestine 15 minutes after intravenous administration, [99mTc]/[125I] IAP ratio); format: ADME, organism-based; settings: in vivo, 0.25 h; procedure, shortened: as §1
Rattus norvegicus [23] = assay: Biodistribution in Sprague-Dawley rat brain 2 minutes after intravenous administration.; format: ADME, organism-based; settings: in vivo
Procedure, shortened: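 Rats received the 99mTc complex iv together with [125I]iodoantipyrine as internal reference and were killed by cardiectomy. Brain was excised, weighed and gamma-counted. Percent dose/organ was obtained by comparing tissue activity with diluted aliquots of the injected dose, averaged over three rats. Radiochemical purity of the complexes was >95% by HPLC.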

Rattus norvegicus [24] = assay: Biodistribution in Sprague-Dawley rat kidneys(2) 2 minutes after intravenous administration, [99mTc]/[125I] IAP ratio); format: ADME, organism-based, Kidney; settings: in vivo; procedure, shortened: as §1
Rattus norvegicus [25] = assay: Biodistribution in Sprague-Dawley rat stomach 2 minutes after intravenous administration, [99mTc]/[125I] IAP ratio); format: ADME, organism-based; settings: in vivo; procedure, shortened: as §1
Rattus norvegicus [26] = assay: Compound was evaluated for the biodistribution in Sprague-Dawley rats in muscle 15 minutes after intravenous administration, [99mTc]/[125I] IAP ratio); format: ADME, organism-based, Muscle tissue; settings: in vivo, 0.25 h; procedure, shortened: as §1
Rattus norvegicus [27] = assay: Biodistribution in Sprague-Dawley rat brain 2 minutes after intravenous administration, [99mTc]/[125I] IAP ratio); format: ADME, organism-based; settings: in vivo; procedure, shortened: as §1

| Dose (Rattus norvegicus [1]) [%] | Dose (Rattus norvegicus [2]) [%] | Dose (Rattus norvegicus [3]) [%] | Dose (Rattus norvegicus [4]) [%] | Dose (Rattus norvegicus [5]) [%] | Dose (Rattus norvegicus [6]) [%] | Dose (Rattus norvegicus [7]) [%] | Dose (Rattus norvegicus [8]) [%] | Dose (Rattus norvegicus [9]) [%] | Partition coefficient [10] | Dose (Rattus norvegicus [11]) [%] | Dose (Rattus norvegicus [12]) [%] | Dose (Rattus norvegicus [13]) [%] | Dose (Rattus norvegicus [14]) [%] | Free (Homo sapiens) [%] | Dose (Rattus norvegicus [15]) [%] | Dose (Rattus norvegicus [16]) [%] | Dose (Rattus norvegicus [17]) [%] | Dose (Rattus norvegicus [18]) [%] | Dose (Rattus norvegicus [20]) [%] | SMILES | further results |
| --- | --- | --- | --- | --- | --- | --- | --- | --- | --- | --- | --- | --- | --- | --- | --- | --- | --- | --- | --- | --- | --- |
| 1.73 | 8.17 | 25.4 | 6.24 | 4.94 | 0.057 | 0.407 | 0.229 | 14.5 | 248 | 8.66 | 1.52 | 29 | 3.31 | 14.7 | 0.323 | 7.45 | 0.441 | 4.77 | 0.189 | CC(C)(S)CNCC(NCC(C)(C)S)c1ccccc1O (configuration not stated) | Dose (Rattus norvegicus [19]): 12.4%; Dose (Rattus norvegicus [21]): 5.46%; Dose (Rattus norvegicus [22]): 18.2%; Dose (Rattus norvegicus [23]): 0.408%; Dose (Rattus norvegicus [24]): 4.75%; Dose (Rattus norvegicus [25]): 1.61% |
| 2.47 | 9.43 | 22.7 | 5.09 | 3.08 | 0.045 | 0.274 | 0.288 | 13.6 | 46.8 | 9.19 | 1.57 | 21.7 | 1.08 | 46.2 | 0.206 | 8.84 | 0.375 | 8.07 | 0.124 | CC(C)(S)CNCC(CN)NCC(C)(C)S.Cl.Cl.Cl (configuration not stated) | Dose (Rattus norvegicus [26]): 18.5%; Dose (Rattus norvegicus [21]): 5.24%; Dose (Rattus norvegicus [22]): 11.8%; Dose (Rattus norvegicus [27]): 1.28%; Dose (Rattus norvegicus [24]): 3.57%; Dose (Rattus norvegicus [25]): 2.23% |
